Among the data in PubChem BioAssay AID373 (The Scripps Research Institute Molecular Screening Center, 2006) are activation values, retold here.

The whole screen tested about 60,000 compounds, of which about 60 (0.1%) were called active.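 The calls were made as follows: active = activation above the screen-wide mean plus 3 SD (cut at about 4.5% in these data, passing the limit was not always enough); inactive = the rest, inconclusive results apart.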 For the sample, actives were picked, then their nearest neighbours and some compounds at random.

This assay concerns the target Sphingosine 1-phosphate receptor 3 (Homo sapiens) (UniProt Q99500). Kind of assay: human S1P3 receptor agonists, primary screen, cell-based, primary and confirmation, NFAT-BLA reporter (AID 373). A digest of the protocol:
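Assay system: stable CHO line with human S1P3, Gα16, NFAT-BLA reporter; Detection: FRET β-lactamase substrate fluorescence, excitation 405 nm, 460/535 nm emission ratio, background-subtracted; Read-out: percent activation versus median 1 µM S1P response, basal-subtracted, per plate; Incubation: cells plated overnight, compound 4 h 37 °C, substrate 2 h RT.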

The mark [1] stands for this setting: S1P3 NFAT-BLA reporter cells, agonism, FRET ratio, at 4.5 µM, stronger effect = higher value, relative to 1 µM S1P, basal subtracted.

Sequence of Sphingosine 1-phosphate receptor 3 (Homo sapiens) (Q99500 whole entry, looked up): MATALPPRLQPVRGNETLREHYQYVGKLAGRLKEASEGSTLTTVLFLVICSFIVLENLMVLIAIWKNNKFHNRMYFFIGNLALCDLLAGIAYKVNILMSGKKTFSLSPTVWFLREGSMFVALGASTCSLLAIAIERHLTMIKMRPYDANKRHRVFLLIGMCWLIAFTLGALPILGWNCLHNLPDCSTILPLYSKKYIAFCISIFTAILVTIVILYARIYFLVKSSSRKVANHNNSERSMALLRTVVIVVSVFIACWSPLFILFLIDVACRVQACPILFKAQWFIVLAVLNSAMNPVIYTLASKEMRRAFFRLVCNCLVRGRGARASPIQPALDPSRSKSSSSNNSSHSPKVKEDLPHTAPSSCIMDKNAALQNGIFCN

As for `CC(NC(=O)c1cc(-c2ccccc2)on1)c1ccccc1` (stereo not drawn), the activation under setting [1] was -1.3% (inactive).

As for `O=C(Nc1ccc2c(c1)nc1n2CCCCC1)c1cc(S(=O)(=O)N2CCOCC2)ccc1Cl`, under setting [1], the activation was -0.4% (inactive).

For the compound `C=C(C)c1cccc(C(C)(C)NC(=O)N2CCN(c3ncccn3)CC2)c1`, under setting [1], the activation was -0.9% (inactive).

With `CC(C)C(=O)Nc1c(C(=O)c2ccc(F)cc2)oc2ccccc12`, the activation under setting [1] was -0.2% (inactive).

As for `O=C(CN1CCOCC1)N1CCCc2c1c(=O)oc1ccc(OCc3ccccc3)cc21`, under setting [1], the activation was -1% (inactive).

For the compound `COCCOC(=O)C1=C(C)N=c2s/c(=C\c3cccs3)c(=O)n2C1c1cccs1` (stereo not drawn), under setting [1], the activation is -2% (inactive).

For the compound `CC1(C)CC(=O)c2cc(OCC(=O)NCC3CCCO3)ccc2O1` (stereo not drawn), the activation under setting [1] is -0.8% (inactive).

For `CN(CCc1ccccn1)S(=O)(=O)c1ccc2c3c(cccc13)C(=O)N2`, the activation under setting [1] is 0.3% (inactive).

Consider `CC(=O)N1CC2(C)CN(C(C)=O)CC(C)(C1)C2=O`, for which, under setting [1], the activation is 0% (inactive).

On to `Cc1ccc2c(c1)sc1ncc(NC(=O)c3ccccc3)c(=O)n12`, for which the activation under setting [1] was -1.1% (inactive).

As for `O=C(NCCc1ccco1)c1nn(Cc2ccccc2)c(=O)c2ccccc12`, the activation under setting [1] is 0.7% (inactive).

Consider `Cc1ccnc(N2C(=O)c3ccccc3C2Nc2ccc3c(c2)OCCO3)c1` (stereo not drawn), for which the activation under setting [1] is 0.3% (inactive).

As to `COc1ccc(OC)c(NC(=O)CSc2nc3cccnc3n2C)c1`, the activation under setting [1] was 0.2% (inactive).

In the case of `COc1ccc(Cn2c(=O)sc3ccccc32)cc1OC`, under setting [1], the activation is -0.4% (inactive).

In the case of `O=C(NC(c1ccccc1)c1ccccc1)N1CCN(CCO)CC1`, the activation under setting [1] was 0.8% (inactive).

For `CC(C)Cn1c(N)c(C(=O)NCc2cccs2)c2nc3ccccc3nc21`, the activation is 8.2% (active) (S1P3 NFAT-BLA reporter cells, agonism, FRET ratio; at 4.5 µM; stronger effect = higher value; relative to 1 µM S1P, basal subtracted) and 5.4% (S1P3 NFAT-BLA reporter cells, agonism, FRET ratio; measured here: confirmation screen, triplicate average; at 4.5 µM; stronger effect = higher value; relative to 1 µM S1P, basal subtracted).

For `C=CCn1c(N)c(C(=O)OCC(C)C)c2nc3ccccc3nc21`, the activation under setting [1] is 0.4% (inactive).

In the case of `C=CCn1c(N)c(S(=O)(=O)c2cccs2)c2nc3ccccc3nc21`, the activation under setting [1] is -0.5% (inactive).

As for `CCCOC(=O)CC1C(=O)NCCN1Cc1ccc(F)cc1` (stereo not drawn), the activation under setting [1] was 0.3% (inactive).

On to `COc1cc(OC)cc(C(=O)Nc2ncc3c(n2)CC(C)(C)CC3=O)c1`, for which the activation under setting [1] was -1.1% (inactive).

On to `CN1CCN(C(=O)c2ccc(NS(=O)(=O)c3ccccc3)cc2)CC1`, for which the activation under setting [1] is -0.2% (inactive).

`CCOc1cc(C(=O)N2CCc3cc(OC)c(OC)cc3C2)ccc1OC(F)F`: the activation under setting [1] was -0.2% (inactive).

For the compound `COc1ccc(S(=O)(=O)N2CCN(C(=O)c3cccs3)CC2)cc1OC`, the activation under setting [1] is 0% (inactive).

Regarding `Cc1c2cnn(-c3ccccc3)c(=O)c2c(C)n1CCCC(=O)N1CCN(C)CC1`, the activation under setting [1] is -1.3% (inactive).

As for `COc1ccc(C(=O)OCC(=O)c2ccc(C)c(S(=O)(=O)N3CCOCC3)c2)cc1OC`, the activation under setting [1] was -1% (inactive).

As to `CC1(C)CC(CCC(=O)Nc2ccccc2Cl)C(=O)O1` (stereo not drawn), the activation under setting [1] is -0.9% (inactive).

For `Cc1ccccc1-n1c(SCC(=O)NCc2cccs2)nnc1-c1ccncc1`, the activation under setting [1] is 0.9% (inactive).

Regarding `CC1(C)Oc2ccc(C(=O)N3CCOCC3)cc2N(CC(=O)Nc2ccccc2)C1=O`, the activation under setting [1] is -0.1% (inactive).

As to `CCCCc1nc2c(=O)[nH]c3ccccc3c2o1`, under setting [1], the activation was -0.4% (inactive).

Regarding `C=CCn1c(C2CC(=O)N(c3ccc(C)cc3)C2)nc2ccccc21` (stereo not drawn), the activation under setting [1] is -2.5% (inactive).

Regarding `O=C(COc1ccccc1)N1CCc2ccccc2C1`, under setting [1], the activation was 0.4% (inactive).

In the case of `CC(=O)CSc1nnc(CSc2ncccn2)n1C1CCCCC1`, the activation under setting [1] was -0.6% (inactive).

Take `CC1(C)CC(=O)C(C2=NC(C)(C)Cc3ccccc32)=C(O)C1`: under setting [1], the activation is -2% (inactive).

As to `CC(C)C(=O)Nc1cccc(C(=O)Nc2ccc3c(c2)OCO3)c1`, under setting [1], the activation was -1.2% (inactive).

For the compound `COc1ccc(OC)c2c1sc(=NC(=O)CN1C(=O)CCC1=O)n2C`, the activation under setting [1] was -2.3% (inactive).

With `OCc1nc(CO)n(Cc2ccccc2)n1`, the activation under setting [1] was -1% (inactive).

As for `COc1ccc(N2C(=O)CN=C2Nc2cccc(C)c2C)cc1OC`, the activation under setting [1] is 0.2% (inactive).

`CCCc1nnc(NC(=O)CN2C(=O)c3ccccc3S2(=O)=O)s1`: under setting [1], the activation is -1% (inactive).

As to `CCOC(=O)c1sc(/N=C/Nc2nc(C)c(C(=O)OCC)s2)nc1C`, the activation under setting [1] was -1.5% (inactive).

In the case of `N#CCCN(CCC#N)c1nnc(-c2ccccc2)s1`, the activation under setting [1] is -0.2% (inactive).

Regarding `CCOC(=O)C1C(=O)C=C(c2ccc(OC)cc2)CC1c1ccco1` (stereo not drawn), the activation under setting [1] is -1.9% (inactive).

Regarding `Cc1nc(SC(C)C)[nH]c(=O)c1Cc1ccccc1`, under setting [1], the activation was 0.1% (inactive).

For the compound `CCCc1cc(=O)oc2c(C)c(O)c(CN3CCCCC3)cc12`, under setting [1], the activation was -2.1% (inactive).

Regarding `CCC(=O)Nc1ccccc1C(=O)N1CCN(Cc2ccccc2)CC1`, the activation under setting [1] was -1.1% (inactive).

In the case of `NS(=O)(=O)c1ccc(NS(=O)(=O)/C=C/c2ccccc2)cc1`, the activation under setting [1] was 1.3% (inactive).

For the compound `Cc1occc1C(=O)Nc1cccc(Cn2cccn2)c1`, the activation under setting [1] is -0.4% (inactive).

Consider `COc1ncnc2sc3c(c12)CCCC3`, for which the activation under setting [1] was -0.3% (inactive).

For `COc1ccc(C)cc1S(=O)(=O)NC1CCCCC1`, under setting [1], the activation is -0.3% (inactive).

As to `CCOc1cccc(/C(O)=C2/C(=O)C(=O)N(CCOC)C2c2ccncc2)c1` (stereo not drawn), the activation under setting [1] was -1.3% (inactive).

As to `CCOC(=O)c1sc(NC(=O)C(CC)Sc2nccn2C)nc1C` (stereo not drawn), the activation under setting [1] is -1.7% (inactive).

As to `Cc1cccc(NC(=O)CN2CCCN(S(=O)(=O)c3ccc(Br)s3)CC2)c1`, the activation under setting [1] is -1.4% (inactive).

Regarding `CCOC(=O)c1cc(-c2nnc(-c3cc(OC)c(OC)c(OC)c3)o2)c(C)nc1C`, the activation under setting [1] is -1.5% (inactive).

On to `CCOC(=O)c1c(C(C#N)C#N)cc(C)nc1C`, for which the activation under setting [1] is -3.8% (inactive).

For the compound `O=C(Cn1nnc(-c2ccccc2)n1)NCc1ccccc1`, the activation under setting [1] is -0.5% (inactive).

Take `Cc1cc(C)nc(SCc2nnc(SCC(=O)Nc3ncc(C)s3)n2Cc2ccco2)n1`: under setting [1], the activation is 0% (inactive).

As to `CCn1ncc(C2=NOC(C(=O)Nc3ccccc3C(=O)OC)C2)c1C` (stereo not drawn), the activation under setting [1] was -0.6% (inactive).

With `CC1Cc2cc(/C(O)=C3\C(=O)C(=O)N(CCN4CCOCC4)C3c3ccccc3F)ccc2O1` (stereo not drawn), the activation under setting [1] is 0.5% (inactive).

As to `CC1CN(C(=O)CN2C(=O)NC(C)(c3ccccc3)C2=O)CC(C)O1` (stereo not drawn), the activation under setting [1] was 1.6% (inactive).

On to `O=C1NC(Nc2nc3ccccc3s2)(C(F)(F)F)C(=O)N1C1CCCCC1` (stereo not drawn), for which the activation under setting [1] was -0.5% (inactive).

On to `Cc1nc(SCC(=O)Nc2cc(C)on2)c2c3c(sc2n1)CCCC3`, for which, under setting [1], the activation is -0.8% (inactive).

Regarding `CCOc1ccc(NC(=O)N(CCC(C)C)C(C)c2ccco2)cc1` (stereo not drawn), the activation under setting [1] is -0.3% (inactive).

Consider `Cc1cc(=O)n(C)c(=O)n1CCCNc1ccccc1`, for which the activation under setting [1] is -0.2% (inactive).
